Laboratory results from the M2OR odorant receptor database.

How the values were obtained:
Details in all cases: stereoisomer not certain
OR5K1 (Homo sapiens) = target: T1, OR5K1 (Homo sapiens) (UniProt Q8NHB7)
T1 sequence (whole entry): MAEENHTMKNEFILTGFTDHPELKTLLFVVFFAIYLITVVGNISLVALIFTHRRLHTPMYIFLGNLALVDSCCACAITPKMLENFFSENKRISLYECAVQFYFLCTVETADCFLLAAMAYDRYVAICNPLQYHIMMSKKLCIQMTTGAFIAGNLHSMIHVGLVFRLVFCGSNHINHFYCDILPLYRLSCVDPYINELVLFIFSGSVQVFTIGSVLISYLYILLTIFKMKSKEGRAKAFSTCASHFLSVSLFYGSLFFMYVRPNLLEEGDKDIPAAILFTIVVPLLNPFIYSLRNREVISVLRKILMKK
In short: (§1)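 Assay methods differ from source to source, frequently being transient luciferase assays in mammalian cell lines. For each receptor–molecule pair, the label responsive (active) applies when the original authors judged the measured signal statistically different from baseline, and non-responsive (inactive) applies otherwise.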

OR5G3 (Homo sapiens) = OR5G3 (Homo sapiens) (UniProt P0C626)
Chain of OR5G3 (Homo sapiens) (P0C626 whole entry): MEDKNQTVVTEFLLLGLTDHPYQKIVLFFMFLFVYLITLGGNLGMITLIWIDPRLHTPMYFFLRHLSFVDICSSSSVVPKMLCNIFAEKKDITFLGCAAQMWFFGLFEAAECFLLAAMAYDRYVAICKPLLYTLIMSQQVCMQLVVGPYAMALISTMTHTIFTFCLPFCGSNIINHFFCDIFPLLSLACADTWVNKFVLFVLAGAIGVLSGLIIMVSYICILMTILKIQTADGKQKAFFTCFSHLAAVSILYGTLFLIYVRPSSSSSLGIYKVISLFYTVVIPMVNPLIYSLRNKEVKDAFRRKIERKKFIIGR
In short: as §1

OR5H14 (Homo sapiens) = OR5H14 (Homo sapiens) (UniProt A6NHG9)
Chain of OR5H14 (Homo sapiens) (A6NHG9 whole entry): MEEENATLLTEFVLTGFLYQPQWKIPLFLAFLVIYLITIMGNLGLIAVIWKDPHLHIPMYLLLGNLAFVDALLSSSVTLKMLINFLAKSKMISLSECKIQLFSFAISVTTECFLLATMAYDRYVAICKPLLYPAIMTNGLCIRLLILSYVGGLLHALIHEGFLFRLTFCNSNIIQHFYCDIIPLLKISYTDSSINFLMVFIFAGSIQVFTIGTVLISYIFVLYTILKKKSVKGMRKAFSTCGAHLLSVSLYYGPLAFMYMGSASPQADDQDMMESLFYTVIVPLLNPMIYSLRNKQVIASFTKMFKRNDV
In short: as §1

OR5H15 (Homo sapiens) = OR5H15 (Homo sapiens) (UniProt A6NDH6)
Chain of OR5H15 (Homo sapiens) (A6NDH6 whole entry): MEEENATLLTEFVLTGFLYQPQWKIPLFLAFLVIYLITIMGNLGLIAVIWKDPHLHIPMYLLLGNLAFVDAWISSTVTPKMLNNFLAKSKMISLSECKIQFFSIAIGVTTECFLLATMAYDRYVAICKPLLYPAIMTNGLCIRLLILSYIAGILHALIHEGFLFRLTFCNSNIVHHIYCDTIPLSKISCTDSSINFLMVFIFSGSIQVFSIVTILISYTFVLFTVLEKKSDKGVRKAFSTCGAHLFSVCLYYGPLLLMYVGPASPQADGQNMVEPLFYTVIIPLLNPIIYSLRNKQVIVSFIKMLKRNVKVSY
In short: as §1

OR5H2 = test system: OR5H2
Chain of OR5H2 (as listed by the source): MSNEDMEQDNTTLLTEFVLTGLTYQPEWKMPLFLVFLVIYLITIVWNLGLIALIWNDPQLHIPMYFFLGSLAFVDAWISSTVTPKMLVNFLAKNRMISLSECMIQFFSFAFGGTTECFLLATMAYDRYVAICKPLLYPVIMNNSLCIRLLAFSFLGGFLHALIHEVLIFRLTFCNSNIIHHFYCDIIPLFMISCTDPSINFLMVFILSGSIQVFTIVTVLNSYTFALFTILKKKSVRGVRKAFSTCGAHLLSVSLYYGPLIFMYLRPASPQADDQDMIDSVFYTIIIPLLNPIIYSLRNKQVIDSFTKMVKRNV
In short: as §1

OR5H6 (Homo sapiens) = OR5H6 (Homo sapiens) (UniProt Q8NGV6)
Chain of OR5H6 (Homo sapiens) (Q8NGV6 whole entry): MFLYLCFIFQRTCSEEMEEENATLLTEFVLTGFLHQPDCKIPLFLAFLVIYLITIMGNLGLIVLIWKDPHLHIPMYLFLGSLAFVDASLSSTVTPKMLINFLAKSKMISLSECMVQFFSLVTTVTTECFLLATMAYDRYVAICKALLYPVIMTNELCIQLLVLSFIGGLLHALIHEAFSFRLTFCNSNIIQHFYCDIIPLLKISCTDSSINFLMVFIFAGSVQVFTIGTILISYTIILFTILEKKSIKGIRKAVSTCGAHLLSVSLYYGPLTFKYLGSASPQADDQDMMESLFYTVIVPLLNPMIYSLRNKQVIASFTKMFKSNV
In short: as §1

OR5H8 (Homo sapiens) = OR5H8 (Homo sapiens) (UniProt P0DN80)
Chain of OR5H8 (Homo sapiens) (P0DN80 whole entry): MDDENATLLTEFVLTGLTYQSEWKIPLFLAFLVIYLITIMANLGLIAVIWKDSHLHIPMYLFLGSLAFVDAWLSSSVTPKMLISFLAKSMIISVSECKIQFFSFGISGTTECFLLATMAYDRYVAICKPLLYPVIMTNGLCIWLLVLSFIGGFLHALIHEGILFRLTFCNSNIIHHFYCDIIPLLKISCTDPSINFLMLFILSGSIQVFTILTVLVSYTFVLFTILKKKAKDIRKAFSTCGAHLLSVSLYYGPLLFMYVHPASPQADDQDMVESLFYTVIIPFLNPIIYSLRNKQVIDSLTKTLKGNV
In short: as §1

OR5I1 (Homo sapiens) = OR5I1 (Homo sapiens) (UniProt Q13606)
Chain of OR5I1 (Homo sapiens) (Q13606 whole entry): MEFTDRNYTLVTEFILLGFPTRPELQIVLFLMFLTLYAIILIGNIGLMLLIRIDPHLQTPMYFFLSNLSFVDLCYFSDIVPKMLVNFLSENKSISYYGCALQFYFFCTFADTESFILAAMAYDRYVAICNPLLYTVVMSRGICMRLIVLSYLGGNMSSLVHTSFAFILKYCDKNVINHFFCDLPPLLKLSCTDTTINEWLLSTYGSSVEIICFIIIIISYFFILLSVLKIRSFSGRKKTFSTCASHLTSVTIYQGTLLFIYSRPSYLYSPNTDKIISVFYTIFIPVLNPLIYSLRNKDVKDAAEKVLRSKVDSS
In short: as §1

OR5J2 (Homo sapiens) = OR5J2 (Homo sapiens) (UniProt Q8NH18)
Chain of OR5J2 (Homo sapiens) (Q8NH18 whole entry): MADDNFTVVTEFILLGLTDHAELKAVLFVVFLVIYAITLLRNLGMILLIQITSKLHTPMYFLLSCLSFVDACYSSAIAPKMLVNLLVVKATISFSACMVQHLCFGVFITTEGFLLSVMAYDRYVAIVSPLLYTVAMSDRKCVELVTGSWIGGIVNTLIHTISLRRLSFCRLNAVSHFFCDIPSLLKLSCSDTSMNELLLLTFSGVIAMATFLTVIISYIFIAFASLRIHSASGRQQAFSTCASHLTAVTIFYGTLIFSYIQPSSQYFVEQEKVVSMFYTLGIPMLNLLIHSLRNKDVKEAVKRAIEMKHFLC
In short: as §1

OR5K2 (Homo sapiens) = OR5K2 (Homo sapiens) (UniProt Q8NHB8)
Chain of OR5K2 (Homo sapiens) (Q8NHB8 whole entry): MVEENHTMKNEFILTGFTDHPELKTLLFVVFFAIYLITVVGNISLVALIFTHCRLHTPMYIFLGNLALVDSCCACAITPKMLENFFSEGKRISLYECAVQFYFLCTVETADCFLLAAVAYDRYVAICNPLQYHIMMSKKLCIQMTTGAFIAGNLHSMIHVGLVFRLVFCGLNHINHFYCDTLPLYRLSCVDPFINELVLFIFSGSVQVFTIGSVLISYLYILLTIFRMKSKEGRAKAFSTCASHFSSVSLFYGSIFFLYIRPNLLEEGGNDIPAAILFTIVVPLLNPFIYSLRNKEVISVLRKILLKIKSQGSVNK
In short: as §1

OR5K3 (Homo sapiens) = OR5K3 (Homo sapiens) (UniProt A6NET4)
Chain of OR5K3 (Homo sapiens) (A6NET4 whole entry): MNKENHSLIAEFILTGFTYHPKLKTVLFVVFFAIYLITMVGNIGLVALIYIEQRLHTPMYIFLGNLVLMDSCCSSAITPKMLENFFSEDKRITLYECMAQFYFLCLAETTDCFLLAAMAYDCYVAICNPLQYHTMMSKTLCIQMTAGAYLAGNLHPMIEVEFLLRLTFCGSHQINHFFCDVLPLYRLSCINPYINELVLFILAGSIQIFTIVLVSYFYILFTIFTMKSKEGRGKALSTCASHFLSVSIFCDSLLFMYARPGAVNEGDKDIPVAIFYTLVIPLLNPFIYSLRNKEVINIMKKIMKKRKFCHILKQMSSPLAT
In short: as §1

OR5K4 (Homo sapiens) = OR5K4 (Homo sapiens) (UniProt A6NMS3)
Chain of OR5K4 (Homo sapiens) (A6NMS3 whole entry): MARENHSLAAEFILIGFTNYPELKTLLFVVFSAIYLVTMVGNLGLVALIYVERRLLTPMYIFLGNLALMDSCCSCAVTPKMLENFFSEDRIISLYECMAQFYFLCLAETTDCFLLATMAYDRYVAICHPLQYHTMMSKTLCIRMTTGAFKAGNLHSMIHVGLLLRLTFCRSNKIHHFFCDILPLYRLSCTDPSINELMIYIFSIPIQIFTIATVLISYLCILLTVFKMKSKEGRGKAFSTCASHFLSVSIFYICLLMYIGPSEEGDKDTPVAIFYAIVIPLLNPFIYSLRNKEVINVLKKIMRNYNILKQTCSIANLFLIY
In short: as §1

OR5L1 (Homo sapiens) = OR5L1 (Homo sapiens) (UniProt Q8NGL2)
Chain of OR5L1 (Homo sapiens) (Q8NGL2 whole entry): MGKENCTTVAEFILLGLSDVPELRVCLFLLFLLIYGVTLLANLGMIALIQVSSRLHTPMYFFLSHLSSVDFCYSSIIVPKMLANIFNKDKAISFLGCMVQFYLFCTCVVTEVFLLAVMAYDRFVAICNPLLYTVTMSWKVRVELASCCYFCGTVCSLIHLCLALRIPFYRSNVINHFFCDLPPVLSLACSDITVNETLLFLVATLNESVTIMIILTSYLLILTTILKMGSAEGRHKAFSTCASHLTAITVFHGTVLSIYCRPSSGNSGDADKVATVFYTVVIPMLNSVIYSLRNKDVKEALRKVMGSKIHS
In short: as §1

OR5M1 (Homo sapiens) = OR5M1 (Homo sapiens) (UniProt Q8NGP8)
Chain of OR5M1 (Homo sapiens) (Q8NGP8 whole entry): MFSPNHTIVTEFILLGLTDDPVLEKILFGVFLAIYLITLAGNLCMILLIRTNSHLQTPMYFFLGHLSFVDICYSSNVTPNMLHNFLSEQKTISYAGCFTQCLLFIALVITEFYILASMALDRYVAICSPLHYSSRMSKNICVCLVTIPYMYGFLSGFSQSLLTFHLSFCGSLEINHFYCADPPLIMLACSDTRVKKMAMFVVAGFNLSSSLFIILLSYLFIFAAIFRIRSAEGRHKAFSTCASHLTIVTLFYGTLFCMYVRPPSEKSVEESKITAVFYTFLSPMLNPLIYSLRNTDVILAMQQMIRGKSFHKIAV
In short: as §1

OR5H1 (Homo sapiens) = OR5H1 (Homo sapiens) (UniProt A6NKK0)
Chain of OR5H1 (Homo sapiens) (A6NKK0 whole entry): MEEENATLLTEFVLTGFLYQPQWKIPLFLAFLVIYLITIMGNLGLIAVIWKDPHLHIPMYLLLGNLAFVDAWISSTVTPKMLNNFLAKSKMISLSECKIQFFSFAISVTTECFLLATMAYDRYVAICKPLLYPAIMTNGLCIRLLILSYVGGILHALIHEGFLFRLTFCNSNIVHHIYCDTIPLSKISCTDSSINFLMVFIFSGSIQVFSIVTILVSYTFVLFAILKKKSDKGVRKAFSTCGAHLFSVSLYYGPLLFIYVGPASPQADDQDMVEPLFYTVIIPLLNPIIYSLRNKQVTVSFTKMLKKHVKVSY
In short: as §1

OR5H1 F17L A30T H56Q = test system: OR5H1 F17L A30T H56Q
In short: as §1

OR5H1 T181N = test system: OR5H1 T181N
Chain of OR5H1 T181N (as listed by the source, stated change not applied): as the sequence (A6NKK0 whole entry) above, with T181N counted along it
In short: as §1

OR5H1 = test system: OR5H1
In short: as §1

OR5K2 L197M = test system: OR5K2 L197M
In short: as §1

OR5L2 (Homo sapiens) = OR5L2 (Homo sapiens) (UniProt Q8NGL0)
In short: as §1

Measured: odorant receptor agonist call

SCc1ccco1
inactive: OR5K1 (Homo sapiens)

C=CCc1ccc(OC)cc1
inactive: OR5K1 (Homo sapiens)

O=Cc1ccc2c(c1)OCO2
inactive: OR5K1 (Homo sapiens)

Cc1ccc(O)c(C)c1
inactive: OR5K1 (Homo sapiens)

Cc1c([N+](=O)[O-])c(C)c([N+](=O)[O-])c(C(C)(C)C)c1[N+](=O)[O-]
not listed: OR5K1 (Homo sapiens) | OR5H1 (Homo sapiens) | OR5H1 F17L A30T H56Q | OR5H1 T181N | OR5H1 | OR5K2 L197M | OR5L2 (Homo sapiens)
inactive: all other assays above

NCC(=O)c1ccccc1
inactive: OR5K1 (Homo sapiens)

CSSC
inactive: OR5K1 (Homo sapiens)

C=CCSSCC=C
inactive: OR5K1 (Homo sapiens)

C=CCOC(=O)Cc1ccccc1
not listed: OR5G3 (Homo sapiens) | OR5H8 (Homo sapiens)
inactive: all other assays above

CCOC(=O)Cc1ccccc1
inactive: OR5K1 (Homo sapiens)

COc1ccc(C=O)cc1
inactive: OR5K1 (Homo sapiens)

Cc1ccccc1O
inactive: OR5K1 (Homo sapiens)
